# According to ChEMBL document CHEMBL5357069, “Development of a GC-376 Based Peptidomimetic PROTAC as a Degrader of 3-Chymotrypsin-like Protease of SARS-CoV-2” (ACS Med Chem Lett, 2024):
# Active and inactive are the calls of the source. The calls are words filed in the database; no cut-off is given here.
# Columns and labels:
# [1] = target: T1, Protein cereblon/Replicase polyprotein 1ab (Severe acute respiratory syndrome coronavirus 2) (UniProt Q96SW2+P0DTD1); assay: PROTAC activity at CRBN/C-terminal HA epitope-tagged SARS-CoV-2 3CLPro transfected in human HeLa cells assessed as degradation of 3CLPro upto 80 uM by immunoblot analysis; format: cell-based
# How it was run: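 HeLa cells stably expressing C-terminally HA-tagged 3CLPro (lentiviral, puromycin-selected) treated 24 h at a range of concentrations; lysates immunoblotted, 3CLPro normalized to actin.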
# [2] = target: T1, Protein cereblon/Replicase polyprotein 1ab (Severe acute respiratory syndrome coronavirus 2); assay: PROTAC activity at CRBN/C-terminal HA epitope-tagged SARS-CoV-2 3CLPro transfected in human HeLa cells assessed as degradation of 3CLPro at 80 uM incubated upto 48 hrs by immunoblot analysis; format: cell-based
# How it was run: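 Time course in HeLa cells stably expressing C-terminally HA-tagged 3CLPro (lentiviral transduction, puromycin selection), treated at 80 μM; whole-cell extracts immunoblotted, 3CLPro band normalized to actin.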
# [3] = target: Replicase polyprotein 1ab (Severe acute respiratory syndrome coronavirus 2) (UniProt P0DTD1); assay: Binding affinity to dimeric form of SARS-CoV-2 3CLPro assessed as change in chemical shift by NMR spectroscopy
# How it was run: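 Solution NMR titration of dimeric 3CLPro with the ligand up to a 1:1 protein:ligand molar ratio, following loss of free-protein signals and appearance of adduct signals.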
# [4] = target: Replicase polyprotein 1ab (Severe acute respiratory syndrome coronavirus 2) (UniProt P0DTD1); assay: Binding affinity to monomeric form of SARS-CoV-2 3CLPro assessed as change in chemical shift by NMR spectroscopy
# [5] = target: Replicase polyprotein 1ab (Severe acute respiratory syndrome coronavirus 2, UniProt P0DTD1); assay: Inhibition of N-terminal 6xHis-tagged SARS-CoV-2 3CLPro expressed in Escherichia coli BL21(DE3) using Hi-lyte Fluor-488-ESATLQSGLRKAK-(QXL-520)-NH2 as substrate preincubated for 10 mins followed by substrate addition measured for 30 mins by fluorometric assay
# [6] = target: Replicase polyprotein 1ab (Severe acute respiratory syndrome coronavirus 2) (UniProt P0DTD1); assay: Binding affinity to SARS-CoV-2 3CLPro assessed as covalent complex formation by MALDI TOF mass spectrometry
# [7] = target: Replicase polyprotein 1ab (Severe acute respiratory syndrome coronavirus 2) (UniProt P0DTD1); assay: Reversible binding affinity to SARS-CoV-2 3CLPro using fluorogenic substrate assessed as covalent complex formation preincubated for 30 mins followed by substrate addition by MALDI TOF mass spectrometry
# How it was run: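 Reversibility by dilution: enzyme incubated 30 min with or without large compound excess, then diluted 100-fold into buffer with fluorogenic substrate; initial velocities from progress curves compared against compound-free enzyme.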
# [8] = test system: HeLa; assay: Cytotoxicity against human HeLa cells assessed as cell viability upto 80 uM incubated for 72 hrs by MTT assay; format: toxicity, cell-based
# How it was run: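 HeLa cells exposed to compound for 72 h at a series of concentrations; viability read by MTT assay.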
# [9] = target: Replicase polyprotein 1ab (Severe acute respiratory syndrome coronavirus 2) (UniProt P0DTD1); assay: Inhibition of N-terminal 6xHis-tagged SARS-CoV-2 3CLPro expressed in Escherichia coli BL21(DE3) using Hi-lyte Fluor-488-ESATLQSGLRKAK-(QXL-520)-NH2 as substrate at 10 uM preincubated for 10 mins followed by substrate addition measured for 30 mins by fluorometric assay relative to control; settings: time 40.0 min
# [10] = target: Replicase polyprotein 1ab (Severe acute respiratory syndrome coronavirus 2) (UniProt P0DTD1); assay: Inhibition of N-terminal 6xHis-tagged SARS-CoV-2 3CLPro expressed in Escherichia coli BL21(DE3) using Hi-lyte Fluor-488-ESATLQSGLRKAK-(QXL-520)-NH2 as substrate at 100 uM preincubated for 10 mins followed by substrate addition measured for 30 mins by fluorometric assay relative to control; settings: time 40.0 min
Structure (SMILES),Activity [1],Activity [2],Activity [3],Activity [4],IC50 [5],Activity [6],Activity [7],Activity [8],inhibition [9],inhibition [10]
CC(C)C[C@H](NC(=O)OCc1ccccc1)C(=O)N[C@H](/C=C/C(=O)N1CCN(CC2CCN(c3cc4c(cc3F)C(=O)N(C3CCC(=O)NC3=O)C4=O)CC2)CC1)C[C@@H]1CCNC1=O (stereo partly drawn),Active,Active,Active,inactive,21.2 µM,Active,Active,Non-Toxic,–,–
COC(=O)/C=C/[C@H](C[C@@H]1CCNC1=O)NC(=O)[C@H](Cc1ccccc1)NC(=O)[C@@H](NC(=O)CCC(=O)N1CCN(C(=O)C2CCN(c3cccc4c3C(=O)N(C3CCC(=O)NC3=O)C4=O)CC2)CC1)C(C)C (stereo partly drawn),–,–,–,–,> 100 µM,–,–,–,0%,64%
COC(=O)/C=C/[C@H](C[C@@H]1CCNC1=O)NC(=O)[C@H](CC(C)C)NC(=O)OCc1ccccc1,–,–,–,–,1.35 µM,Active,–,–,–,–
